Assay outcomes deposited in PubChem BioAssay by several laboratories.
PERK inh: human PERK inhibition, primary cell-based screen. inhibition, % at 5.6 µM. Q9NZJ5. AID 1416. 220,000 compounds, 0.17% hits. CHO PERK-DD fusion, SEAP luminescence translation reporter;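 active means inhibition above the mean inhibition of all tested compounds plus 3 SD, set separately per screening campaign, cut at about 2.9% in these data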;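 further: PERK kinase domain activated by AP20187 dimerizer at 100 nM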
Target sequence (Q9NZJ5 whole entry, looked up, the tested form may be a part): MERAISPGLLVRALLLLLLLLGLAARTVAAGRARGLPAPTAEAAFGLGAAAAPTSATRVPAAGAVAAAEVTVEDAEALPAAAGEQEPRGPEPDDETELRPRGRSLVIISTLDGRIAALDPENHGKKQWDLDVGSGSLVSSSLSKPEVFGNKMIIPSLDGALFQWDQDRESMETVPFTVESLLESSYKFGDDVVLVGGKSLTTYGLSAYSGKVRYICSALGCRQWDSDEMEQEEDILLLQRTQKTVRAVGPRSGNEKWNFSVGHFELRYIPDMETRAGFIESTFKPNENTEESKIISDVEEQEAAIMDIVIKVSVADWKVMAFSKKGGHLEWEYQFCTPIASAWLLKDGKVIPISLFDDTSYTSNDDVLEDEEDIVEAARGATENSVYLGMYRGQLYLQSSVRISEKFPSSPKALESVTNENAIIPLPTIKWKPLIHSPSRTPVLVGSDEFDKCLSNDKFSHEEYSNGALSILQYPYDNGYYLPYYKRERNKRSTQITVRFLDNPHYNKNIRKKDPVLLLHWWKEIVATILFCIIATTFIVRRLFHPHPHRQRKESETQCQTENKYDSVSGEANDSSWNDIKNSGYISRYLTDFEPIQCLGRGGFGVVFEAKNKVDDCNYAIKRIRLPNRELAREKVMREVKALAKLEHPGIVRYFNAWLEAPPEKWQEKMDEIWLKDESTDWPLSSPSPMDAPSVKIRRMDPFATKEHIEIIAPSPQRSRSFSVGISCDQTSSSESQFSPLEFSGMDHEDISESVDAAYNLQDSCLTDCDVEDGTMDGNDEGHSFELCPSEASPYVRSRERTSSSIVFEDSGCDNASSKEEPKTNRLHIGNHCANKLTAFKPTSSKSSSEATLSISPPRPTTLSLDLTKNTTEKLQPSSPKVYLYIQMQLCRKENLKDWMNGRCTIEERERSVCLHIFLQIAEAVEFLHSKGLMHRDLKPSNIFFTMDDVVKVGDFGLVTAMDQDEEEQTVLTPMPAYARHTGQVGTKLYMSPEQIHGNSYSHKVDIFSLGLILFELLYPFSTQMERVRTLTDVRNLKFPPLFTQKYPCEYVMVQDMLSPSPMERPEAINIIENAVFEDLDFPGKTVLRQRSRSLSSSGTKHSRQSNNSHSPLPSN
STAT3 act: activators of IL-6 induced STAT3 signaling. U3A cells, IL-6 STAT3-luciferase reporter, luminescence; 100% = signal with IL-6 EC80 alone. activation (% of control), % at 5.6 µM. 190,000 compounds, 0.91% hits. AID 871;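 active means activation above the screen-wide mean of compound activation plus 3 SD, cut at about 130% in these data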
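Material: human STAT1-deficient U3A cells with stable STAT3-luciferase reporter / Probe or stimulus: IL-6 stimulus at 33 ng/mL final / Schedule: 1 h compound pre-exposure, 6 h IL-6 stimulation, 37 °C / Technique: luminescence / Read-out basis: percent of IL-6-only median luminescence / Control set: IL-6-only high control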
HSF1 inh: HSF1 inhibition; activity change, negative = inhibition, % at 7.5 µM (by protocol); 300,000 compounds, 0.77% hits; NIH3T3-HGL HSE-luciferase, MG132-induced, luminescence 8 h; active compounds read low;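 active means more than half of replicate wells show activity change below -50%, luminescence cut by over half; inconclusive means some wells, but at most half, below -50%; inactive means no replicate well below -50%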;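 further: luciferase reports HSF-1 transcriptional activity via heat shock element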
Hsp70 act: transcriptional activators of Hsp70 | HeLa Hsp70 promoter luciferase reporter, luminescence; scaled: vehicle 0, proteasome-inhibitor control 100% | activation, % at 10 µM | 200,000 compounds, 0.04% hits | AID 1203;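 active means activation above the mean across all tested compounds plus 3 SD, cutoff set per campaign, cut at about 5.5% in these data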
PolyA inh: inhibitors of polyadenylation in S. cerevisiae; S. cerevisiae SKY197-pL101 polyadenylation reporter, beta-gal luminescence; efflux-impaired pdr1/pdr3 knockout yeast; score 100 = 6 SD above DMSO; activity score, % at 12 µM; 300,000 compounds, 0.02% hits; AID 1875;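 active means lowest replicate activity score at least 50, where 100 means six control SD above control mean; inconclusive means lowest score under 50 but half or more replicates reach 50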;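 further: yeast exposed to compound for 9 h at 30 °C; higher score means more reporter readthrough which indicates perturbed polyadenylation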
AHR activator: human AHR activation; activation, % at 5 µM; P35869; 320,000 compounds, 2.5% hits; AHR-responsive luciferase reporter cells, luminescence; in the data active means activation above about 47%
Of the large screens only hits and unclear results are named; the others gave an inactive call. Compounds with a hit are over-represented: about 3.6% of the library has one in this group of screens.

CCn1c(=O)c(C(=O)NCc2cccnc2)c(O)c2ccccc21	AHR activator 56
COc1cccc(C=O)c1OCCCOc1cccc2cccnc12	none (no result: PERK inh, STAT3 act, Hsp70 act)
Nc1ccc2c(c1)OC1(CCCCC1)O2	STAT3 act 135 (no result: AHR activator)
COc1ccc(CC(=O)N2CCN=C2SCc2cccc([N+](=O)[O-])c2)cc1	none
Fc1ccc(-n2nnc(-c3cccnc3)n2)cc1	none (no result: STAT3 act)
CC(C)(C)c1nn(-c2ccccc2)c2[nH]c(=O)c(C=O)cc12	none (no result: PERK inh, STAT3 act, Hsp70 act)
COc1cccc2c1nc(C)c1cc(C)oc12	AHR activator 62
Cn1ncc2nnn(-c3ccccc3)c(=O)c21	none (no result: HSF1 inh, PolyA inh)
O=C(NNC(=O)c1ccc2c(=O)n3c(nc2c1)CCC3)c1ccc(F)cc1	AHR activator 60 (no result: PERK inh, STAT3 act, Hsp70 act)
CS(=O)(=O)c1ccc(S(=O)CC(=O)Oc2ccc(Cl)cc2)c([N+](=O)[O-])c1 (stereo unspecified)	STAT3 act 134.6
CCC(c1nnnn1Cc1ccc(F)cc1)N(CCCO)Cc1cc2cc3c(cc2[nH]c1=O)OCO3 (stereo unspecified)	AHR activator 73
Cc1ccccc1OCCC(=O)OCC(=O)NCCc1ccccc1	none (no result: PERK inh, STAT3 act, Hsp70 act)
O=S(=O)(O)c1nc2ccccc2[nH]1	none (no result: STAT3 act, Hsp70 act)
CN1CCN(C(=O)/C(=C/c2ccccc2F)NC(=O)c2ccccc2)CC1	none (no result: PERK inh, STAT3 act, Hsp70 act)
O=C(CNC(=O)c1cccc(Br)c1)N/N=C/c1cn[nH]c1-c1ccccc1	none
Cc1cc(C)cc(OCc2nc3ncc(Br)cc3[nH]2)c1	AHR activator 69
Cc1cccc(N2CCC(N3CCN(C4CCCCC4)C(CCO)C3)CC2)c1C (stereo unspecified)	none
COc1cc2c(cc1OC)C(c1ccc(C(F)(F)F)cc1)CC(=O)N2 (stereo unspecified)	AHR activator 54 (no result: PERK inh, STAT3 act, Hsp70 act)
CCOC(=O)c1cnc2ccc(C(=O)OC)cc2c1NCCCN1CCOCC1	HSF1 inh -83 (no result: PERK inh, STAT3 act, Hsp70 act, AHR activator)
COCCNC(=O)CN1C(=O)NC2(CCCc3ccccc32)C1=O (stereo unspecified)	none (no result: PERK inh, STAT3 act, Hsp70 act)
Cc1cc(/C=N/NC(N)=S)c(C)n1-c1ccc(Br)cc1	none
Cc1c(=O)n(OCc2ccccn2)c2ccccc2[n+]1[O-]	AHR activator 51.6
COc1ccc(C(=O)CSc2nccn2C)cc1	none (no result: PERK inh, STAT3 act, Hsp70 act)
COc1ccc(C(CNC(=O)C(C)Oc2ccc(Br)cc2)N2CCOCC2)cc1 (stereo unspecified)	AHR activator 49.3 (no result: PERK inh, STAT3 act, Hsp70 act)
c1ccc2c(Nc3nc(-c4ccncc4)nc4ccccc34)cccc2c1	HSF1 inh -87, AHR activator 51 (no result: STAT3 act, Hsp70 act)
COc1cc(OC)cc(-c2c(-c3cccs3)c3cc(-c4ccc5cc[nH]c5c4)ccc3n2C)c1	none (no result: PERK inh, STAT3 act, HSF1 inh, Hsp70 act, PolyA inh)
CCOC(=O)c1ccccc1NC(=O)c1ccc2c(SCC(=O)O)c3c(nc2c1)CCCC3	HSF1 inh -76.8 (no result: PERK inh, STAT3 act, Hsp70 act)
CC(C)CCNC(=O)C1CCCN1C(=O)NC1CCCCC1 (stereo unspecified)	HSF1 inh -72
CCCCn1c(N)c(N(CCOC)C(=O)c2cc(-c3ccccc3Cl)nc3ccccc23)c(=O)[nH]c1=O	none (no result: PERK inh, STAT3 act, Hsp70 act)
CC(C)(C)c1ccc(NC(=O)c2ccsc2)cc1	none (no result: STAT3 act, Hsp70 act)
COc1ccccc1Oc1coc2cc(OCC(N)=O)ccc2c1=O	none (no result: PERK inh, STAT3 act, Hsp70 act)
CCOC(=O)c1sc(Nc2ccc(F)cc2)nc1C	none
Cc1cc(C(=O)NC(C)c2ccc3c(c2)OCO3)cs1 (stereo unspecified)	none
COc1ccc(/C=N/NC(=O)c2ccccc2OC)cc1COc1ccc(C)cc1	AHR activator 47 (no result: PERK inh, STAT3 act, Hsp70 act)
CN(CC(=O)Nc1ccc(F)cc1)C(=O)COC(=O)c1cc(S(=O)(=O)N(C)C)ccc1N1CCCC1	HSF1 inh -68.2 (no result: PERK inh, STAT3 act, Hsp70 act)
CC(=O)c1ccc(N2CCN(C(=O)c3ccc(NC4=NC5CS(=O)(=O)CC5S4)cc3)CC2)cc1 (stereo unspecified)	none (no result: PERK inh, STAT3 act, Hsp70 act)
COc1ccc(-c2cc(C(=O)N(C)Cc3ccc(F)cc3)c3ccccc3n2)cc1OC	AHR activator 64 (no result: PERK inh, STAT3 act, Hsp70 act)
CCN(CC)C(=O)Cn1cc(C(=O)C(=O)N2CCN(C)CC2)c2ccccc21	none (no result: PERK inh, STAT3 act, Hsp70 act)
O=C(NNC(=O)c1ccccc1O)c1cc2ccccc2o1	AHR activator 68.0 (no result: PERK inh, STAT3 act, Hsp70 act)
Cc1cc(F)ccc1NS(=O)(=O)c1c(C(=O)N2CCOCC2)c(C)n(C)c1C	none (no result: PERK inh, STAT3 act, Hsp70 act)
O=C(COC(=O)CCc1nc2ccccc2c(=O)[nH]1)Nc1c(Cl)cccc1C(F)(F)F	HSF1 inh -70 (no result: PERK inh, STAT3 act, Hsp70 act)
CCC(C)c1ccccc1N1CC(C(=O)Nc2cccc(S(=O)(=O)N3CCOCC3)c2)CC1=O (stereo unspecified)	none (no result: PERK inh, STAT3 act, Hsp70 act)
c1ccc2c(c1)OCC(c1nnc3sc(-c4ccc5c(c4)OCO5)nn13)O2 (stereo unspecified)	PolyA inh inconclusive, AHR activator 48
c1ccc(-c2nnc(CN3CCCCC3)o2)cc1	none (no result: PERK inh, STAT3 act, Hsp70 act)
CC(C)[C@H](NC(=O)OC(C)(C)C)C(=O)NCC1CCC(C(=O)N[C@@H](Cc2ccccc2)C(=O)O)CC1 (stereo partly specified)	HSF1 inh -59 (no result: PERK inh, STAT3 act, Hsp70 act)
Fc1cccc(/C=N/Nc2ccc3ccccc3n2)c1	none
COc1ccc(/C=N/NC(=O)CCn2c3ccccc3c3ccccc32)cc1OC	AHR activator 68.5
CC1Cc2c([nH]c3ccccc23)C2c3ccccc3CN12 (stereo unspecified)	AHR activator 57 (no result: PERK inh, STAT3 act, Hsp70 act)
O=C(NCc1cccnc1)c1c(O)c2cccc3c2n(c1=O)CCC3	AHR activator 77
CCOC(=O)/C(=C\c1ccc(OC(F)F)cc1)C1=Nn2c(nnc2-c2ccc(Cl)cc2)SC1	HSF1 inh -83.1
O=C(Nc1ccc(Br)cn1)c1ccc2ccccc2c1	AHR activator 47.8 (no result: PERK inh, STAT3 act, Hsp70 act)
COc1ccccc1NC(=O)c1cc2ccccc2o1	STAT3 act 165.0, AHR activator 74.0
CCOc1ccc(NC(=O)C(CC(=O)O)Cc2ccc(Br)cc2)cc1 (stereo unspecified)	none (no result: PERK inh, STAT3 act, Hsp70 act)
CCCc1ccc(OCc2ccccc2)c2c(=O)cc(C(=O)OCC)oc12	PERK inh 3.1 (no result: STAT3 act, Hsp70 act)
CN(C)c1ccc(CNc2ccc3c(c2)ncn3C(C)(C)C)cc1	HSF1 inh -54 (no result: PERK inh, STAT3 act, Hsp70 act)
COC(=O)c1scc(C)c1N1C(=O)c2ccccc2C1=O	PERK inh 2.9 (no result: STAT3 act, Hsp70 act)
COc1ccc(C(C)(C)C)cc1NC(=O)c1c(C)noc1C	AHR activator 81
Cc1ccc(NC(=O)Nc2ccc(F)c(Cl)c2)cc1	none
CCOCCOC(=O)c1[nH]c2c(c1C)C(=O)CC(c1ccccc1)C2 (stereo unspecified)	none (no result: PERK inh, STAT3 act, Hsp70 act)
CC(=O)N1CCc2cc(C(=O)CN3CCN(c4ccccn4)CC3)ccc21	none (no result: STAT3 act, Hsp70 act)
C=CCc1c(C)nc(C)nc1N/N=C/c1ccc([N+](=O)[O-])cc1	AHR activator 78
Cc1cccc(N(Cc2cc(=O)[nH]c3ccccc23)C(=O)CCl)c1	none (no result: PERK inh, STAT3 act, Hsp70 act)
Cc1ccc(C#N)c(SCc2cc3c(cc2Cl)OCO3)n1	AHR activator 51
COc1cc2oc(=O)ccc2cc1-c1c(OC)ccc2ccc(=O)oc12	none (no result: PERK inh, STAT3 act, HSF1 inh, Hsp70 act, PolyA inh)
CS(=O)(=O)c1nc(-c2ccccc2)cc(C(F)(F)F)n1	HSF1 inh -98
